Data published in publication PMC3163381 (Biochemistry, 2011).

Experiments:
MscS = assay: Patch-clamp of MscS in giant spheroplast patches, activation midpoint; type: biochemical, E. coli
Procedure, shortened: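 Giant spheroplasts from cephalexin-treated E. coli MJF 465 (mscS/mscK/mscL) expressing WT MscS. Excised inside-out patches in symmetrical 200mM KCl, 45mM MgCl2, 5mM CaCl2, 5mM HEPES (pH 7.4, KOH); bath had 400mM sucrose added. Test compound was perfused into the bath (cytoplasmic side). p0.5 was taken from 1 s pressure ramps, first within 1 min, then tracked over time, and normalized to pre-addition control.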

[1] = Pressure-area isotherms of lipid monolayers with the substance in the subphase; type: physicochemical, Escherichia coli; conditions: for increase in the lipid molecular area: 1 mM in subphase, at 35 mN/m (monolayer-bilayer equivalence pressure)
[2] = Surface tension measurements at the air-water interface; type: physicochemical; conditions: for surface activity at the air-water interface: result in words
[3] = Solubility and stock solution observations in aqueous solution; conditions: result in words
[4] = Stability of AI-1 in water and phosphate buffer; type: physicochemical
Procedure, shortened: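 Test compound was held in deionized water and in phosphate buffer at pH 7.4, and followed over several days. Half-life was determined in the buffer.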

## CC(=O)C(=O)C(O)CO (centres unmarked) [AI-2 (Methyl), 4,5-dihydroxy-2,3-pentanedione]
MscS; up to 1 mM in the bath, result in words, listed as AI-2
  effect on the activation midpoint of MscS: no detectable shifts
[1]
  increase in the lipid molecular area: 2%
[2]
  surface activity at the air-water interface: did not show any appreciable surface activity

## c1ccc2[nH]ccc2c1 [Indole]
MscS; 2.5 mM indole, after return
  level at which p0.5 stabilizes above the control: ~ 4%
MscS; 2.5 mM indole, cytoplasmic side, naive patch
  transient shift of MscS activation curve towards higher tension: ~ 20%
[3]
  solubility in aqueous solution: limited solubility
[1]
  increase in the lipid molecular area: 5%
[2]
  surface activity at the air-water interface: did not show any appreciable surface activity

## CCCCCCCC(=O)CC(=O)N[C@H]1CCOC1=O [AI-1, N-(3-Oxodecanoyl)-L-homoserine lactone]
MscS; 1 mM AI-1 from cytoplasmic side, relative to untreated control
  shift of MscS p0.5 toward higher tension: ≤ 23%
[4]; deionized water, result in words
  stability in pure water: stable in pure water in the course of several days
[4]; phosphate buffer at pH 7.4
  half-life: 130 h
[1]; at lipid area of 68–70 Å^2, Fig. 4A
  lateral pressure increase in monolayers: ~ 5 mN/m
[2]; Gibbs isotherm fit, 100 mM KCl, 5 mM HEPES pH 7.4
  Γ, surface excess: 3.4*10^−6 mol/m^2
[2]; air-water interface, from Gibbs isotherm fit
  AS, molecular area at the surface: 49 Å^2
[2]; at 1–5 mM, aqueous buffer pH 7.4
  decrease of surface tension of the solution: ~ 17 mN/m
[2]; calculated from AS and KAW according to Suomalainen
  log Kmemb, membrane partitioning coefficient: 1.94
[2]; extrapolated Gibbs isotherm fit, pH 7.4
  KAW, propensity toward air-water interface: 5600 M⁻¹
